# Screens (PubChem BioAssay)
# Hits are enriched below; roughly 2% of the tested compounds scored in any of these assays.
# Dynein cargo inh: blocks dynein driven cargo transport along microtubules. 220,000 compounds, 0.47% hits. AID 1381. z-score, hits read low. 3617.4 mouse cells, GR-EGFP nuclear translocation imaging; test concentration mostly 20 µM; stimulated with dexamethasone, 1 µM; stronger effect = lower value;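 active means plate z-score of nuclear minus cytoplasmic receptor signal below a set negative limit, without overly bright fluorescence or cell loss, cut at about -3.5 in these data, passing the limit was not always enough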;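 further: z-score of nuclear minus cytoplasmic ring GR-EGFP intensity difference per well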
#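 Buffer or medium: tetracycline-free induction medium containing charcoal-stripped FBS / Reagent: dexamethasone agonist, 1.0 µM final, for 30 min / Technique: automated 10x imaging of fixed Hoechst-stained cells / Times: induction 48 h, compound 1 h, agonist 30 min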
# Insulin prom inh: TRM-6 insulin promoter activity inhibition; TRM-6 cells, insulin promoter-eGFP reporter, imaging; reporter expression induced with tamoxifen; inhibition, % at 2 µM; 130,000 compounds, 0.9% hits;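 active means inhibition above the mean plus 3 SD, with well images judged a real hit on visual review, cut at about 60% in these data, passing the limit was not always enough; inconclusive means inhibition over the cutoff but images rejected on review; inactive means inhibition not above the cutoff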
# Autophagy mod: alters autophagy in cells; MEF GFP-LC3 puncta imaging; test concentration mostly 10 µM; calls only at 10 µM (by protocol); 190,000 compounds, 0.98% hits; AID 463193;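 active means percentage of spot-positive cells more than 3 SD above its plate mean, without a fluorescence outlier flag or 80% toxicity; inconclusive means no clear call, values can overlap the other calls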;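 further: spot-positive cell cutoff set from DMSO-treated cells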
# Ins promoter up: MIN6 insulin promoter up-regulation. MIN6 insulin promoter-GFP reporter, high-content imaging; stronger effect = higher value. z-score at 5 µM. 190,000 compounds, 0.3% hits;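 active means z-score above 3 at 5 µM with at least 500 cells counted in the well; inconclusive means wells under 500 cells, flagged as cytotoxic or low count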
# Dynein inh conf: dynein cargo transport inhibition, confirmation. shares compounds with Dynein cargo inh. 3617.4 GR-EGFP nuclear translocation imaging, dexamethasone-induced. calls only at 20 µM. 1,000 compounds, 69% hits;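 active means inhibition of receptor movement into the nucleus at or above a set limit in both runs, with normal cell brightness and cell count; inconclusive means limit reached in only one run, brightness and count normal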;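 further: dexamethasone at 1 µM final in well for 30 min; nuclear minus cytoplasmic GR-EGFP mean intensity difference in channel 2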
# Active calls of the source: *; i = inactive; ? = inconclusive; / = not tested or not shown; + = active, no number.
SMILES,Dynein cargo inh,Insulin prom inh,Autophagy mod,Ins promoter up,Dynein inh conf
CCc1ccc(C(=O)COC(=O)c2cccnc2Cl)cc1,-0.055,57,i,-0.36,/
CCCCN1C(=O)C(=Nc2cccc3cnccc23)c2ccccc21,-0.57,/,i,0.23,/
CC(C)N1C/C(=C/c2ccsc2)C(=O)/C(=C/c2ccsc2)C1,-3.8*,/,i,-0.62,+
Cc1ccc(N=Cc2c(O)n(-c3ccc4c(c3)OCO4)c(=O)c3ccccc23)cc1,0.48,52,+,/,/
CC(=O)NCCCc1nc2ccccc2n1Cc1ccccc1F,0.97,/,/,-0.76,/
O=C(Cc1ccccc1)NC1(Cc2ccc(O)cc2)CCCCC1,-0.33,53,i,-0.36,/
Cc1nnc(-c2ccc(N3CCCCCC3)c([N+](=O)[O-])c2)o1,-0.69,/,/,-0.24,/
O=C1c2nccnc2C(=O)N1c1ccc(F)cc1,2.1,25,i,0.22,/
CCC(CC)C(=O)OCC(=O)Nc1cc(OC)c([N+](=O)[O-])cc1C,1.3,64*,i,/,/
CCOC(=O)c1ccc(N2CCOCC2)c(NC(=O)c2c(-c3ccccc3)noc2C)c1,-0.075,/,/,-0.23,/
CCCC(=O)N1CCN(c2ccc(NC(=O)c3ccc([N+](=O)[O-])o3)cc2)CC1,-4.1*,/,i,-0.18,+
CC(=O)Nc1nonc1NC(C)=O,0.54,-93,i,0.23,/
O=C(N/N=C/c1ccc(F)cc1)c1ccc(Br)cc1,0.44,/,i,-0.52,/
COc1ccccc1N(C)S(=O)(=O)c1ccc(C(=O)NC(C)c2ccccc2)cc1 (stereo not drawn),1.5,/,/,0.09,/
COc1ccccc1-c1cc(C(F)(F)F)nc(S(=O)(=O)CCCC(=O)Nc2cc(C)on2)n1,0.23,-29,i,0.77,/
CCOC(=O)c1c(NC(=S)N2CCCCC2)sc2c1CCN(C(=O)OCC)C2,-3.6*,/,/,-0.49,+
O=C1N=C2N(CCN3CCCCC3)c3ccccc3N2/C1=C\c1ccc([N+](=O)[O-])o1,-4*,-388,i,?,+
CS(=O)(=O)c1ccc(C(=O)OCc2nnc(-c3ccc(Cl)cc3)o2)cc1[N+](=O)[O-],-5.6*,46,i,-0.38,+
O=c1cc(-c2ccco2)oc2c1ccc1ccccc12,-0.87,0,i,0.49,/
O=C(NC(=S)N1CCN(C/C=C/c2ccccc2)CC1)c1ccc(Cl)nc1,0.16,/,/,0.08,/
N#Cc1c2ccc(O)cc2n2ccccc12,0.82,/,i,0.31,/
Cc1ccc(OCC(=O)c2ccc(Cl)s2)c([N+](=O)[O-])n1,-3.9*,/,i,/,+
O=c1c2ccccc2nc(-c2ccccc2)n1CCN1CCOCC1,2.7,/,i,0.24,/
Cc1cc(NS(=O)(=O)c2ccc(NC(=O)c3ccco3)cc2)nc(C)n1,0.21,32,i,-0.84,/
CC(=O)Nc1nc(SCC(=O)NCc2ccc(F)cc2)[nH]c(=O)c1NC(=O)c1cccs1,0.87,/,+,-0.19,/
SMILES,Dynein cargo inh,Insulin prom inh,Autophagy mod,Ins promoter up,Dynein inh conf
Nc1ccc2oc(-c3ccccn3)nc2c1,0.066,9,i,0.23,/
CN(C)c1ccc(NS(=O)(=O)c2cc(Cl)ccc2Cl)cc1,0.39,11,i,-0.26,/
COc1cc(C(=O)Sc2ccc(C)cc2)cc(OC)c1OC,-4.4*,/,i,0.47,+
CC1CC(C)(C)Nc2ccc(OC(=O)c3ccco3)cc21 (stereo not drawn),-2.8,-14,i,0.4,/
CN1CC=C2C(C#N)=C(N)C(C#N)(C#N)C(c3ccsc3)C2C1 (stereo not drawn),2,-51,i,/,/
COc1ccc(/C=C/CN2CCCC(CO)(Cc3cccc(Cl)c3)C2)cc1 (stereo not drawn),-0.11,/,i,/,/
CCOc1cc(/C=N/NC(=O)C(=O)Nc2cc(Cl)ccc2C)ccc1O,-0.13,/,i,1.1,/
COc1cc(/C=C2\COC/C(=C\c3ccc(O)c(OC)c3)C2=O)ccc1O,-5.7*,/,/,-0.84,+
CCOc1cc(CNCCCN2CCOCC2)cc(Br)c1OCc1ccccc1Cl,-5.1*,-114,i,-2.9,i
O=C1/C(=C/c2ccc(N3CCOCC3)o2)SC(=Nc2ccccc2)N1CCc1c[nH]c2ccccc12,-7,/,+,/,+
COc1ccc(NC(=O)c2cc3c(=O)n4ccccc4nc3n2C)cc1OC,-0.27,-26,i,-1.7,/
O=C(Nc1ccc(F)cc1)c1nn(-c2ccccc2)c(=O)cc1Cl,-5.4*,-30,i,-2.2,+
COc1ccc(-c2cc(C(F)(F)F)nc(S(=O)(=O)CCCC(=O)Nc3cc(C)on3)n2)cc1OC,-5*,/,i,-0.48,+
Clc1cccc(NCc2cn3cccnc3n2)c1,0.1,7,i,0.78,/
CCN1CCN(Cc2c(O)ccc3c2O/C(=C\C=C\c2ccccc2)C3=O)CC1,-4.9*,0,i,0.33,+
N#CC(C#N)=C1C=C2C=C(N3CCCCCC3)CCC2CC1 (stereo not drawn),-3.7*,-223,?,/,+
COCCOC(=O)/C(=C\c1cc(C(C)(C)C)c(O)c(C(C)(C)C)c1)C(C)=O,-5.3*,/,/,-0.63,+
O=C(Cn1sc2ccccc2c1=O)NC12CC3CC(CC(C3)C1)C2,-5.1*,/,i,-0.67,i
O=C(O)c1cc2nccc(-c3ccc(F)cc3)n2n1,-1.3,/,i,-0.36,/
O=C(O)c1ccc(-n2ccnc2)c([N+](=O)[O-])c1,-0.36,/,i,/,/
CC1(C)Cc2ccccc2C(c2cc3ccccc3oc2=O)=N1,-0.081,-31,i,/,/
O=C(Nc1ccc(Cl)cc1)/C(=C/c1cccc(O)c1)c1nc2ccccc2s1,-6*,-3,+,-0.39,+
CCOc1ccccc1C(=O)N1CCN=C1SC,-0.16,/,i,?,/
COc1ccc(C=C2C(=O)c3ccccc3C2=O)cc1O,-0.56,-42,i,0.5,/
CC(=O)n1cc(N(C(=O)CCl)c2ccc([N+](=O)[O-])cc2)c2ccccc21,-5*,/,/,?,+
CCOC(=O)COc1ccc(/C=C/[N+](=O)[O-])c(OCC(=O)OCC)c1,-4.8*,/,i,-0.44,+
COc1ccc(Cl)cc1C(=O)Nc1cccc(-c2ccc3nncn3n2)c1,-0.56,-17,i,-0.67,/
Cn1c(=O)n(C)c2cc([N+](=O)[O-])c(N3CCN(C(=O)C(C)(C)C)CC3)cc21,-0.77,71*,i,-0.66,/
Cc1ccc(C(C)C)cc1NC(=O)Nc1ccc([N+](=O)[O-])cc1,-0.17,/,/,-0.6,/
NC(=O)c1cccc(C(N)=O)n1,0.27,/,i,0.48,/
